In paper PMC7115694 (European Journal of Medicinal Chemistry, 2010):
Marks after values point to notes of the source that are not given here.

What was measured:
Type in all cases: cell-based
[1] = tested on: Reovirus-1; test: organism not typed; conditions: Vero, read-out: EC50 Reovirus-1
[2] = tested on: Para-influenza-3 virus; test: organism not typed; conditions: Vero, read-out: EC50 Para-influenza-3 virus
[3] = tested on: Aspergillus niger; test: MIC by tube dilution method; conditions: observed, A. niger, 25 °C 7 d
[4] = tested on: C. albicans and A. niger; test: Average antifungal activity; conditions: average antifungal activity (pMICca + pMICan)/2
[5] = tested on: Escherichia coli; test: MIC by tube dilution method; conditions: observed, E. coli, 37 °C 24 h
Outline: (§1)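 Test compound is diluted in double strength nutrient broth (I.P.) by tube dilution, with ciprofloxacin as reference. Samples incubated at 37 °C for 24 h. MIC is the lowest concentration inhibiting microbial growth, transformed into pMIC for analysis.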

[6] = tested on: HEL cells; test: Cytotoxicity in uninfected cell cultures; conditions: microscopically detectable alteration of cell morphology
Outline: (§2)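 Uninfected cell cultures are exposed to serial dilutions of test compound in parallel with the virus cytopathicity assays. Cells are examined microscopically. Minimum cytotoxic concentration is the lowest concentration causing a microscopically detectable alteration of normal cell morphology.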

[7] = tested on: Vero cells; test: Cytotoxicity in uninfected cell cultures; conditions: cell morphology
Outline: as §2

[8] = tested on: Staphylococcus aureus; test: MIC by tube dilution method; conditions: observed, S. aureus, 37 °C 24 h
[9] = tested on: Candida albicans; test: MIC by tube dilution method; conditions: observed, C. albicans, 37 °C 48 h
[10] = tested on: HeLa cells; test: Cytotoxicity in uninfected cell cultures; conditions: cell morphology
Outline: as §2

[11] = tested on: S. aureus, B. subtilis, E. coli, C. albicans and A. niger; test: Average antimicrobial activity; conditions: mean of five pMIC values
[12] = tested on: S. aureus, B. subtilis and E. coli; test: Average antibacterial activity; conditions: average antibacterial activity (pMICsa + pMICbs + pMICec)/3
[13] = tested on: Feline Herpes virus; test: organism not typed; conditions: CRFK, read-out: EC50 Feline Corona Virus
[14] = tested on: Bacillus subtilis; test: MIC by tube dilution method; conditions: observed, B. subtilis, 37 °C 24 h
Outline: as §1

Compound	EC50 [1] [µg/mL]	EC50 [2] [µg/mL]	pMICan [3]	pMICaf [4]	pMICec [5]	Minimum cytotoxic concentration [6] [µg/mL]	Minimum cytotoxic concentration [7] [µg/mL]	pMICsa [8]	pMICca [9]	Cytotoxicity Minimum cytotoxic concentration [10] [µg/mL]	pMICam [11]	pMICab [12]	EC50 [13] [µg/mL]	pMICbs [14]
O=C(c1ccccc1)n1c(-c2ccc(S(=O)(=O)O)cc2)nc2ccccc21 [Compound 2]	> 100	> 100	1.48	1.63	2.12	>100	>100	2.08	1.78	>100	1.92	2.11	> 100	2.12
C=C(C)C(=O)n1c(-c2ccc(S(=O)(=O)O)cc2)nc2ccccc21 [Compound 14]	> 100	> 100	1.14	1.29	2.04	>100	>100	1.74	1.44	>100	1.62	1.84	> 100	1.74
Nc1ccc(C(=O)n2c(-c3ccc(S(=O)(=O)O)cc3)nc3ccccc32)cc1 [Compound 3]	> 100	> 100	1.50	1.35	2.10	>100	>100	2.10	1.20	>100	1.74	2.00	> 100	1.80
OC(Cn1cncn1)(Cn1cncn1)c1ccc(F)cc1F [Fluconazole, fluconazole, reference compound]	–	–	2.64**	2.64	–	–	–	–	2.64**	–	–	–	–	–
C=CC(=O)n1c(-c2ccc(S(=O)(=O)O)cc2)nc2ccccc21 [Compound 13]	> 100	> 100	1.12	1.27	2.32	100	>100	1.72	1.42	>100	1.72	2.02	> 20	2.02
O=C(c1cccc(O)c1)n1c(-c2ccc(S(=O)(=O)O)cc2)nc2ccccc21 [Compound 6]	> 100	> 100	1.20	1.35	2.40	>100	>100	2.10	1.50	>100	1.87	2.22	> 100	2.15
CCCCCCCCCCCCCCCC(=O)n1c(-c2ccc(S(=O)(=O)O)cc2)nc2ccccc21 [Compound 19]	> 100	> 100	1.61	1.61	1.61	>100	>100	2.23	1.61	>100	1.86	2.02	> 100	2.23
CCCCCCCC/C=C/CCCCCCCC(=O)n1c(-c2ccc(S(=O)(=O)O)cc2)nc2ccccc21 [Compound 18, 4-(1-octadec-9-enoyl-1H-benzoimidazol-2-yl)-benzenesulfonic acid]	> 100	> 100	1.63	1.79	1.85	>100	>100	2.24	1.94	>100	1.98	2.11	> 100	2.24
O=C(c1ccccc1Cl)n1c(-c2ccc(S(=O)(=O)O)cc2)nc2ccccc21 [Compound 4]	> 100	> 100	1.22	1.37	2.42	>100	>100	2.09	1.52	>100	1.81	2.11	> 100	1.82
O=C(c1ccc([N+](=O)[O-])cc1)n1c(-c2ccc(S(=O)(=O)O)cc2)nc2ccccc21 [Compound 9, 4-[1-(4-Nitrobenzoyl)-1H-benzoimidazol-2-yl]-benzenesulfonic acid]	> 100	> 100	1.53	1.83	2.43	>100	>100	2.43	2.13	>100	2.19	2.43	> 100	2.43
Nc1ccccc1C(=O)n1c(-c2ccc(S(=O)(=O)O)cc2)nc2ccccc21 [Compound 1]	> 4	> 4	1.50	1.60	2.40	>100	–	1.80	1.70	≥20	1.89	2.08	> 4	2.03
O=C(c1cccnc1)n1c(-c2ccc(S(=O)(=O)O)cc2)nc2ccccc21 [Compound 15]	> 100	> 100	1.48	1.62	2.39	>100	>100	2.13	1.75	>100	1.98	2.22	> 100	2.13
O=C(O)c1cn(C2CC2)c2cc(N3CCNCC3)c(F)cc2c1=O [Ciprofloxacin, ciprofloxacin, reference compound]	–	–	–	–	2.61*	–	–	2.61*	–	–	–	2.61	–	2.61*
